Some results are limits rather than exact numbers.

Here are results for 26 compounds from ChEMBL document CHEMBL1135821, “Unique overlap in the prerequisites for thrombin inhibition and oral bioavailability resulting in potent oral antithrombotics” (J Med Chem, 2002).

Data set [1] is described as follows: Bioavailability in dog. The data set is classed as ADME, organism-based, Canis lupus familiaris. The note with it: in vivo. Put shortly: (§1)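 Rats (275-325 g) with jugular cannula placed under methohexital one day earlier; dogs dosed by both routes with at least 2 weeks wash-out. IV and oral gavage in separate rats. At least six blood samples in EDTA. Plasma anti-IIa activity measured with S-2238 against a compound-spiked plasma calibration. %F = PO AUC divided by dose-normalized mean IV AUC ×100, AUC by trapezium rule.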

The nature of data set [2]: Half life value in dog was determined. Type of data set: ADME, organism-based, Canis lupus familiaris. The conditions noted are these: in vivo. Put shortly: (§2)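 Elimination half-life after IV dosing of cannulated rats (275-325 g) or dogs, at least six EDTA plasma samples. Plasma samples diluted in Tris-NaCl pH 7.4, incubated 2 min with 0.5 U/mL human thrombin, then S-2238 added. ΔOD405 taken between 2 and 22 min and read against a calibration of compound spiked in pooled plasma. Fitted by iterative Simplex procedure.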

Data set [3] in a line: Half life value in rat was determined. The data set is classed as ADME, organism-based. The note with it: in vivo. The procedure, abridged:
as §2

A short description of data set [4]: Bioavailability in rat. The data set is classed as ADME, organism-based. The note with it: in vivo. Put shortly: as §1
For data set [5], the target named is T1, Prothrombin (Homo sapiens, UniProt P00734). The data set is described as follows: Inhibitory activity against thrombin.
Data set [6] can be described thus: Half life was reported. Type of data set: ADME.
Data set [7] can be described thus: Oral bioavailability. The note with it: eutheria, in vivo. Type of data set: ADME, organism-based. Put shortly: as §1
Data set [8] is described as follows: Bioavailability in rat (Wistar). Type of data set: ADME, organism-based. The note with it: in vivo. The procedure, abridged: as §1
The nature of data set [9]: Half life value determined in dog. Type of data set: ADME, Canis lupus familiaris. The conditions noted are these: in vivo. Put shortly: as §2
A short description of data set [10]: Half life value in wistar rats. Type of data set: ADME, organism-based. The conditions noted are these: rat, in vivo. The procedure, abridged:
as §2

Data set [11] addresses T1, Prothrombin. Nature of the data set: Antithrombotic potency in the Aortic flow model in rats was reported. The data set is classed as functional. The conditions noted are these: Rattus norvegicus; target entry is the homologue from another species. Put shortly:
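Rats (350-500 g body wt) were weighed. A silk thread (size 4/0, uncoated), knotted twice and protruding 3 mm from a catheter, was introduced via the left common carotid artery and positioned in the aorta. The carotid was clamped and the iliac clamp released. After 10 min of blood circulation, the thread was removed and rinsed, and thrombus weight and length were measured.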

Data set [12] is described as follows: Bioavailability in dog determined. Type of data set: ADME, organism-based, Canis lupus familiaris. The note with it: in vivo. Put shortly:
as §1

Data set [13] can be described thus: Clearance was reported. Type of data set: ADME, organism-based. The conditions noted are these: in vivo.
Data set [14] is described as follows: Bioavailability determined in rat. Type of data set: ADME, organism-based. The note with it: in vivo. Put shortly:
as §1

In the case of `CC(C)OC(=O)C(=O)[C@H](CCCCN)NC(=O)[C@@H]1CCCN1C(=O)[C@@H](CC1CCCCC1)NCC(=O)O`, the bioavailability in [1] came to 71%; in data set [4], 32%. The figures for the half-life in [2] and in data set [3] were 108 min and 58 min, respectively. In addition, the Ki on Prothrombin [5] was 1.1 nM.

In turn, `NCCCC[C@H](NC(=O)[C@@H]1CCCN1C(=O)[C@@H](CC1CCCCC1)NCC(=O)O)C(=O)c1ncco1` returned a half-life in data set [6] of under 5 min. The bioavailability in data set [7] was 28%. This compound had a Ki at Prothrombin [5] of 0.42 nM.

Take `NCCCC[C@H](NC(=O)[C@@H]1CCN1C(=O)[C@@H](CC1CCCCC1)NCC(=O)O)C(=O)C(=O)O`: the bioavailability in data set [8] is 15%; in data set [1], 1%. Also, the half-life in [9] turned out to be 42 min; in [10], 21 min. The affinity on Prothrombin [5] corresponds to a Ki of 0.5 nM.

On Prothrombin [5], `NCCCC[C@H](NC(=O)CN(C1CC1)C1Cc2ccccc2C1)C(=O)c1nccs1` had a Ki of over 1000 nM.

With `NCCCC[C@H](NC(=O)[C@@H]1CCCN1C(=O)[C@@H](CC1CCCCC1)NCC(=O)O)C(=O)c1nccs1`, the half-life in [6] is 23 min. For the same compound, the bioavailability in [7] was determined as 23%. For the same compound, at Prothrombin [11], the ED50 (nM min-1 kg-1) was found to be 19. This compound also showed a Ki at Prothrombin [5] of 2.6 nM.

Regarding `NCCCC[C@H](NC(=O)[C@@H]1CCCN1C(=O)[C@H](N)CC1CCCCC1)C(=O)c1nccs1`, in data set [8], the bioavailability was under 5%. This compound also returned a half-life in data set [10] of 17 min. In addition, at Prothrombin [5], the Ki came to 3.5 nM.

As to `COc1ccc2ccc(S(=O)(=O)N[C@@H](CCCCN)C(=O)c3nccs3)cc2c1`, the Ki at Prothrombin [5] is over 1000 nM.

The compound `CCS(=O)(=O)N[C@H](CC1CCCCC1)C(=O)N1CCC[C@H]1C(=O)N[C@@H](CCCCN)C(=O)c1nccs1` displayed a Ki at Prothrombin [5] of 2 nM.

Compound `NCCCC[C@H](NC(=O)[C@@H]1CCCN1C(=O)[C@@H](CC1CCCCC1)NCC(=O)O)C(=O)C(=O)NCCc1ccccc1` displayed a half-life in [3] of 17 min. The same compound displayed a bioavailability in [4] of 23%. Moreover, the Ki at Prothrombin [5] was determined as 0.84 nM.

Turning to `NCCCC[C@H](NC(=O)CN(C(=O)[C@@H](CC1CCCCC1)NCC(=O)O)C1CCCC1)C(=O)C(=O)O`, the half-life in [3] stood at 18 min. The bioavailability in data set [4] came out at 2%. Besides, on Prothrombin [5], the Ki is 0.21 nM.

As for `NCCCC[C@H](NC(=O)[C@@H]1CC2CCCCC2N1C(=O)[C@@H](CC1CCCCC1)NCC(=O)O)C(=O)C(=O)O` (stereo partly drawn), in data set [3], the half-life is 8 min. In addition, the bioavailability in data set [4] came out at 25%. On Prothrombin [5], this compound registered a Ki of 0.82 nM.

The compound `COc1ccc2ccc(S(=O)(=O)N[C@@H](CCCCN)C(=O)N3CCC(C)CC3)cc2c1` registered a Ki at Prothrombin [5] of over 1000 nM.

For the compound `NCCCC[C@H](NC(=O)[C@@H]1CCCN1C(=O)[C@@H](CC1CCCCC1)NCC(=O)O)C(=O)C(=O)O`, the results for the bioavailability in data set [12] and in [7] were 24% and 39%, respectively. Besides, the results for the half-life in [9] and in [10] were 78 min and 19 min, respectively. Further, the clearance in data set [13] was 0.417 mL/min. The ED50 (nM min-1 kg-1) at Prothrombin [11] came out at 7.5. The same compound came in with a Ki at Prothrombin [5] of 0.29 nM.

As to `CC1(C)CCN(C(=O)[C@@H](CC2CCCCC2)NCC(=O)O)[C@@H]1C(=O)N[C@@H](CCCCN)C(=O)C(=O)O`, the Ki on Prothrombin [5] turned out to be 376 nM.

At Prothrombin [5], `NC(N)=NCCC[C@@H]1NC(=O)[C@@H]2CCCN2C(=O)[C@@H](NC=O)CNC(=O)/C=C/[C@H](Cc2ccc(O)cc2)NC(=O)[C@@H](Cc2ccccc2)NC(=O)C1=O` [CYCLOTHEONAMIDE A] yielded a Ki of 1 nM.

At Prothrombin [5], `NCCCC[C@H](NC(=O)CN(C(=O)[C@H](N)CC1CCCCC1)C1CC1)C(=O)c1nccs1` came in with a Ki of 13 nM.

At Prothrombin [5], `NCCCC[C@H](NC(=O)[C@@H]1CCCN1C(=O)[C@H](N)Cc1ccccc1)C(=O)c1nccs1` returned a Ki of 146 nM.

With `NCCCC[C@H](NC(=O)[C@@H]1CCCN1C(=O)[C@H](N)CC1CCCCC1)C(=O)C(=O)O`, the half-life in data set [6] turned out to be 9 min. Besides, the bioavailability in data set [7] came out at 9%. This compound showed a Ki on Prothrombin [5] of 0.14 nM.

In the case of `O=C(c1nccs1)[C@H](CCCCO)NC(=O)[C@@H]1CCCN1C(=O)CC(c1ccccc1)c1ccccc1`, the Ki at Prothrombin [5] is over 1000 nM.

Turning to `NCCCC[C@H](NC(=O)[C@@H]1CCCCN1C(=O)[C@@H](CC1CCCCC1)NCC(=O)O)C(=O)C(=O)O`, in data set [10], the half-life turned out to be 5 min. The compound also yielded a bioavailability in [14] of 6%. Besides, on Prothrombin [5], the Ki turned out to be 0.29 nM.

On to `NCCCC[C@H](NC(=O)[C@@H]1C=CCN1C(=O)[C@@H](CC1CCCCC1)NCC(=O)O)C(=O)C(=O)O`, for which the bioavailability in [8] was 37%; in data set [1], 68%. The values for the half-life in data set [8] and in [10] were 32 min and 22 min, respectively. For the same compound, the Ki on Prothrombin [5] stood at 0.33 nM.

The compound `NCCCC[C@H](NC(=O)[C@@H]1CCCN1C(=O)[C@H](N)Cc1ccccc1)C(=O)C(=O)O` yielded a Ki on Prothrombin [5] of 1.4 nM.

Take `CC1CNc2c(cccc2S(=O)(=O)N[C@@H](CCCNC(=N)N)C(=O)N2CC[C@@H](C)C[C@@H]2C(=O)O)C1` (stereo partly drawn) [ARGATROBAN]: in data set [7], the bioavailability was determined as 27%.

With `NCCCC[C@H](NC(=O)[C@@H]1CCCN1C(=O)[C@H](CC(=O)O)NS(=O)(=O)Cc1ccccc1)C(=O)C(=O)O`, the Ki at Prothrombin [5] was determined as 15 nM.

Take `NC(N)=NCCC[C@H](NC(=O)[C@@H]1CCCN1C(=O)[C@@H](N)Cc1ccccc1)C(=O)c1nccs1`: in data set [6], the half-life was 5 min. The compound further returned a bioavailability in data set [7] of under 5%. On Prothrombin [5], the Ki was found to be 0.3 nM.

`NCCCC[C@H](NC(=O)[C@@H]1CCCN1C(=O)CC(c1ccccc1)c1ccccc1)C(=O)c1nccs1` came in with a Ki on Prothrombin [5] of 204 nM.
